Source: ChEMBL document CHEMBL1152233, “The identification of pyrazolo[1,5-a]pyridines as potent p38 kinase inhibitors” (Bioorg Med Chem Lett, 2008)
One block for each compound: values may come before it.

What was measured:
[1] = biological target: Mitogen-activated protein kinase 14 (Homo sapiens, UniProt Q16539); assay: Inhibition of GST-fused p38alpha expressed in Escherichia coli
Procedure, shortened: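 GST-tagged p38 and MEK6 at the N-terminus, purified from E. coli. Reaction ran 60 min at rt, was EDTA-quenched, and was read with streptavidin SPA beads. IC50 was fitted from % inhibition against ±EDTA controls. Values are means of >2 experiments.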

[2] = Metabolic stability in rat liver S9 microsomal fraction assessed as parent compound turnover after 30 mins; type: ADME, subcellular; details: read-out: Stability
Procedure, shortened: (§1)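 Test compound was incubated with liver S9 fraction (5 mg protein/mL) for 30 min. Read-out is % turnover of parent compound. Values are means of ≥2 incubations.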

[3] = AUC in Lewis rat at 1 mg/kg, iv; type: ADME, organism-based; set-up: dose 1 mg/kg, route intravenous; details: plasma
[4] = Clearance in Beagle dog at 1 mg/kg, iv; type: ADME, organism-based, Canis lupus familiaris; set-up: dose 1 mg/kg, route intravenous; details: in vivo
[5] = Bioavailability in Beagle dog at 1 mg/kg, iv; type: ADME, organism-based, Canis lupus familiaris; details: in vivo
[6] = Half life in Beagle dog at 1 mg/kg, iv; type: ADME, organism-based, Canis lupus familiaris; set-up: dose 1 mg/kg, route intravenous; details: in vivo
[7] = Clearance in Lewis rat at 1 mg/kg, iv; type: ADME, organism-based; set-up: dose 1 mg/kg, route intravenous; details: in vivo
[8] = Volume of distribution at steady state in Lewis rat at 1 mg/kg, iv; type: ADME, organism-based; set-up: dose 1 mg/kg, route intravenous; details: in vivo, read-out: Vdss
[9] = Half life in Lewis rat at 1 mg/kg, iv; type: ADME, organism-based; set-up: dose 1 mg/kg, route intravenous; details: in vivo
[10] = AUC in Beagle dog at 1 mg/kg, iv; type: ADME, organism-based, Canis lupus familiaris; set-up: dose 1 mg/kg, route intravenous; details: plasma
[11] = Metabolic stability in dog liver S9 microsomal fraction assessed as parent compound turnover after 30 mins; type: ADME, subcellular, Canis lupus familiaris; details: read-out: Stability; procedure, shortened: as §1
[12] = Bioavailability in Lewis rat at 1 mg/kg, iv; type: ADME, organism-based; details: in vivo
[13] = Volume of distribution at steady state in Beagle dog at 1 mg/kg, iv; type: ADME, organism-based, Canis lupus familiaris; set-up: dose 1 mg/kg, route intravenous; details: in vivo, read-out: Vdss
[14] = biological target: Vascular endothelial growth factor receptor 2 (Homo sapiens, UniProt P35968); assay: Inhibition of VEGFR2
Chain of Vascular endothelial growth factor receptor 2 (P35968 whole entry): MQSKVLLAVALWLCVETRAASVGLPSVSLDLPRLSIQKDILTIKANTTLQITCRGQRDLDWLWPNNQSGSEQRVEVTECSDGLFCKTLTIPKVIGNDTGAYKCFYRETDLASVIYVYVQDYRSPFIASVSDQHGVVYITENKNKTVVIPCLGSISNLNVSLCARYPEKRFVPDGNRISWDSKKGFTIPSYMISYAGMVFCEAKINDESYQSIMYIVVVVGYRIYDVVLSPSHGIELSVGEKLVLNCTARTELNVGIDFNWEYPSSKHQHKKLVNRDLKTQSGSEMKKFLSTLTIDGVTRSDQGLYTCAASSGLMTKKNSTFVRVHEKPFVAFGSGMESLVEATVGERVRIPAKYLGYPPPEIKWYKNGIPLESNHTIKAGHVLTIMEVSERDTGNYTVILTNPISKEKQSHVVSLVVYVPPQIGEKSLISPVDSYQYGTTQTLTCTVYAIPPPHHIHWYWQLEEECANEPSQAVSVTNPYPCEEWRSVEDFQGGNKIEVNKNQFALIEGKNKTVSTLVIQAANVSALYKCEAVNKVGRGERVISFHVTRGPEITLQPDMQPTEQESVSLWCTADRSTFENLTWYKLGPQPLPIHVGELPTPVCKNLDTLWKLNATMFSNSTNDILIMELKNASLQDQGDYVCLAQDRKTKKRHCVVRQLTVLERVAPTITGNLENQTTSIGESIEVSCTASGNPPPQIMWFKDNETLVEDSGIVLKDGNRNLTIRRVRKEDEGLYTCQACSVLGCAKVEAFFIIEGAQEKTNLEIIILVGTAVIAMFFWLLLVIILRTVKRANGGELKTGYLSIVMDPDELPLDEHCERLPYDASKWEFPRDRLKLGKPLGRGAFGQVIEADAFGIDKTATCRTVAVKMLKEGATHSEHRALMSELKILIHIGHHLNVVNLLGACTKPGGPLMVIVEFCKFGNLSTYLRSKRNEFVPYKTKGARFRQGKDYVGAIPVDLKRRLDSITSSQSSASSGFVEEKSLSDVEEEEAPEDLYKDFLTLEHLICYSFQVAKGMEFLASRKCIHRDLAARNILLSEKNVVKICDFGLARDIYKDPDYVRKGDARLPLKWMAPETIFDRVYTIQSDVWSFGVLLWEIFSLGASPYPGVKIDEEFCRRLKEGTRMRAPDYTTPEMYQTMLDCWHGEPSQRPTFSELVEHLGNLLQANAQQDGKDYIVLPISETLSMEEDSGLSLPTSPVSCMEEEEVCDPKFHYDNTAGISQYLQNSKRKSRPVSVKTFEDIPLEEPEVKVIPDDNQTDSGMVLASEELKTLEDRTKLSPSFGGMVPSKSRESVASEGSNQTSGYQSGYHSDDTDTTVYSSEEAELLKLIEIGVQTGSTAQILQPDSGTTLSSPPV

[15] = biological target: [Pyruvate dehydrogenase (acetyl-transferring)] kinase isozyme 4, mitochondrial (Homo sapiens, UniProt Q16654); assay: Inhibition of PDHK4
Chain of [Pyruvate dehydrogenase (acetyl-transferring)] kinase isozyme 4, mitochondrial (Q16654 whole entry): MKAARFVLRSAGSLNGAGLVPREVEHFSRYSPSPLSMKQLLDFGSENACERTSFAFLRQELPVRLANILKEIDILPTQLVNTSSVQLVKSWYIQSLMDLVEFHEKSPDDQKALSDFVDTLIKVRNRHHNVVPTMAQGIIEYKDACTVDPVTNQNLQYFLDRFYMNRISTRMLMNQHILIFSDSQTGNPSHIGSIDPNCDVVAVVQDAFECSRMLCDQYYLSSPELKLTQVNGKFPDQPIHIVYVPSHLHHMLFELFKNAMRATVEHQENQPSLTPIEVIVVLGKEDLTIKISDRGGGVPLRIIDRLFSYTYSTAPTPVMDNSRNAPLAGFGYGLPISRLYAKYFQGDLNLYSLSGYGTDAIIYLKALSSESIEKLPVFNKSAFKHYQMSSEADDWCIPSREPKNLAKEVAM

[16] = biological target: Receptor tyrosine-protein kinase erbB-2 (Homo sapiens, UniProt P04626); assay: Inhibition of ERBB2
Chain of Receptor tyrosine-protein kinase erbB-2 (P04626 whole entry): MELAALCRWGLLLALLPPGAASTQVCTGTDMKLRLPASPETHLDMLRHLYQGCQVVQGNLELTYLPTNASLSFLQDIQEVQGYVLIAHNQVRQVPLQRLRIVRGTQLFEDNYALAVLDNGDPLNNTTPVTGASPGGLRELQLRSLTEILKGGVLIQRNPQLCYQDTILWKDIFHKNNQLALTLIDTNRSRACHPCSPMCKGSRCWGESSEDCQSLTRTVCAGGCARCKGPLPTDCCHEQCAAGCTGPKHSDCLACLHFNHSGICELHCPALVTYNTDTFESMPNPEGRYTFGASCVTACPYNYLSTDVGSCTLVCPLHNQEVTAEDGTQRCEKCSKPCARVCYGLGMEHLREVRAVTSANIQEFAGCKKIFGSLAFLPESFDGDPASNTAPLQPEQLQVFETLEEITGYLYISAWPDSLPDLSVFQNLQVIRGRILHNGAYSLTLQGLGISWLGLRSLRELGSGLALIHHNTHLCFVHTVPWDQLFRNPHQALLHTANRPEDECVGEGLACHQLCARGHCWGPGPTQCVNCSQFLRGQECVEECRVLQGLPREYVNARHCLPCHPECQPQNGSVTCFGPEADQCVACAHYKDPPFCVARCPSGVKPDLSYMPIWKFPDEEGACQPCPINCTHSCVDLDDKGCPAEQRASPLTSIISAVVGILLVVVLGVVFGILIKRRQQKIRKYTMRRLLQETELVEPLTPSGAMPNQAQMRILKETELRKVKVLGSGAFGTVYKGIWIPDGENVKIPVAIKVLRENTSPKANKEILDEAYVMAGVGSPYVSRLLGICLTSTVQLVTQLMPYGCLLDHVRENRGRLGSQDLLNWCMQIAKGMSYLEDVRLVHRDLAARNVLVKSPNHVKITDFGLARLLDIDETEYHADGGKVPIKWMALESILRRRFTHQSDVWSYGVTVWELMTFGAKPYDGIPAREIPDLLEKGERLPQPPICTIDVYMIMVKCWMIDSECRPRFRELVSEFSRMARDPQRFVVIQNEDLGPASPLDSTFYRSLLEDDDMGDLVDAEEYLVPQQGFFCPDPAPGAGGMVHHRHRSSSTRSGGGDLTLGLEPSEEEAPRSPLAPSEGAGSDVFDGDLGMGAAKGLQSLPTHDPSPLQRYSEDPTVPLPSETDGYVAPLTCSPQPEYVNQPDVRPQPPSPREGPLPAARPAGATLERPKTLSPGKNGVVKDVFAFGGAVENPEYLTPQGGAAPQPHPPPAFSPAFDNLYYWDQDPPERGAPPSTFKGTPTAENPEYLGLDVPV

[17] = Half life in Lewis rat at 5 mg/kg, iv; type: ADME, organism-based; set-up: dose 5 mg/kg, route intravenous; details: in vivo
[18] = Clearance in Lewis rat at 5 mg/kg, iv; type: ADME, organism-based; set-up: dose 5 mg/kg, route intravenous; details: in vivo
PBMC = assay: Inhibition of LPS-induced TNF release in human PBMC; type: functional, cell-based
[19] = biological target: Receptor tyrosine-protein kinase erbB-4 (Homo sapiens, UniProt Q15303); assay: Inhibition of ERBB4
[20] = biological target: Macrophage colony-stimulating factor 1 receptor (Homo sapiens, UniProt P07333); assay: Inhibition of C-FMS
Chain of Macrophage colony-stimulating factor 1 receptor (P07333 whole entry): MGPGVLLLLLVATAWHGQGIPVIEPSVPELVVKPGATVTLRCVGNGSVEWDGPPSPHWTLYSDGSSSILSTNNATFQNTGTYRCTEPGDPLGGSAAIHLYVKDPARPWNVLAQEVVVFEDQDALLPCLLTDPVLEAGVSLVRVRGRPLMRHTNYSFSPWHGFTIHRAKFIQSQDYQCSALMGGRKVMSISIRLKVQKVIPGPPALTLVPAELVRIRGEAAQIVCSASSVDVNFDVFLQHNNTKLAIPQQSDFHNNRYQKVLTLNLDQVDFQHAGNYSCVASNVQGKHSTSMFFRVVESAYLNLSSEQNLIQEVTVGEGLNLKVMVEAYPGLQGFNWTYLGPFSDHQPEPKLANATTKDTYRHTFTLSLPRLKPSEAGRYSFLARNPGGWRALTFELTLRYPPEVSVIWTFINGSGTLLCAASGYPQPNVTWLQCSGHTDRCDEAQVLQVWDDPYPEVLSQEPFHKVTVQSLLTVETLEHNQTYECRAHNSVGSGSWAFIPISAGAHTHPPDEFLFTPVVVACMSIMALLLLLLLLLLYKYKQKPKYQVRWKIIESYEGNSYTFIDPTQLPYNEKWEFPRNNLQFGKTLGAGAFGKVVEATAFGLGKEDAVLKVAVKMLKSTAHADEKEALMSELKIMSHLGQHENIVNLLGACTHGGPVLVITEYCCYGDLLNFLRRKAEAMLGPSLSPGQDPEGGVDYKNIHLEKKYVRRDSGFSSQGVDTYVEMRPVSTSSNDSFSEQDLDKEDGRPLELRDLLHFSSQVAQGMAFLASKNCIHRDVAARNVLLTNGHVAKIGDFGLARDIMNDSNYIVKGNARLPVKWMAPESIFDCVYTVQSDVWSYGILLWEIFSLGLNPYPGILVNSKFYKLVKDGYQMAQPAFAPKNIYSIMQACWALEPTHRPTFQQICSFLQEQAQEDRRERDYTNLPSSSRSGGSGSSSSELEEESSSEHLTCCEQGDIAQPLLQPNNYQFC

[21] = biological target: Cyclin-dependent kinase 2 (Homo sapiens, UniProt P24941); assay: Inhibition of CDK2/CyclinA
[22] = AUC in Lewis rat at 5 mg/kg, iv; type: ADME, organism-based; set-up: dose 5 mg/kg, route intravenous; details: plasma
Angiopoietin-1 receptor = Angiopoietin-1 receptor (Homo sapiens, UniProt Q02763); assay: Inhibition of TIE2
[23] = Volume of distribution at steady state in Lewis rat at 5 mg/kg, iv; type: ADME, organism-based; set-up: dose 5 mg/kg, route intravenous; details: in vivo, read-out: Vdss
[24] = Bioavailability in Lewis rat at 5 mg/kg, iv; type: ADME, organism-based; details: in vivo
[25] = biological target: Glycogen synthase kinase-3 beta (Homo sapiens, UniProt P49841); assay: Inhibition of GSK3-beta
[26] = biological target: RAC-gamma serine/threonine-protein kinase (Homo sapiens, UniProt Q9Y243); assay: Inhibition of AKT3
Chain of RAC-gamma serine/threonine-protein kinase (Q9Y243 whole entry): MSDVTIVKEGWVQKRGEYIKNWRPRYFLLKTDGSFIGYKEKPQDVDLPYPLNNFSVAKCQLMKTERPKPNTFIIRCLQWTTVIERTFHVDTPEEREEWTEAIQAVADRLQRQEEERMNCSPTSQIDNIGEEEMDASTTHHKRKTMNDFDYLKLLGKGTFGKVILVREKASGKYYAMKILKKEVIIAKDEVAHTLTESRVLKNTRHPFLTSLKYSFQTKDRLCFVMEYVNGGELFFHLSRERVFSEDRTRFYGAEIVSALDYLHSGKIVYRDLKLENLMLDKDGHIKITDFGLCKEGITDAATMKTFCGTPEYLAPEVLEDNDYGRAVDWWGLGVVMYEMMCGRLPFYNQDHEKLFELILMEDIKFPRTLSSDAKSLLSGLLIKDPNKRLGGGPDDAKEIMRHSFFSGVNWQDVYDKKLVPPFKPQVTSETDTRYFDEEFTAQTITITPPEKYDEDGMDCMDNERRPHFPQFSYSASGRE

Mus musculus = assay: Inhibition of LPS-induced TNF production in mouse at 30 mg/kg, po; type: functional

Chain of Mitogen-activated protein kinase 14 (Q16539 whole entry, the tested form may be a part): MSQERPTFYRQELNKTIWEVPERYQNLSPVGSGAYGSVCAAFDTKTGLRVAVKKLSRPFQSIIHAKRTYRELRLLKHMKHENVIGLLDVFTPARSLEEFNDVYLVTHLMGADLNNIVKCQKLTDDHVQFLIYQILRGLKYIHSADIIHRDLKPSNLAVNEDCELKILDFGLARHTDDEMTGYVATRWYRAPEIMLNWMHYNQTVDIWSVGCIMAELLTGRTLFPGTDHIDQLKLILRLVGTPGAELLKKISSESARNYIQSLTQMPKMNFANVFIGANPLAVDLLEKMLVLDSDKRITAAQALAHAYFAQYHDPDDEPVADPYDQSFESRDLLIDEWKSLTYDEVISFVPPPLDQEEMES

SMILES: N#Cc1ccc2c(-c3ccncc3)c(-c3ccc(F)cc3)nn2c1
IC50 [1]: 0.14 µM

SMILES: Fc1ccc(-c2nn3c(OC4CCCC4)cccc3c2-c2ccncc2)cc1
metabolised at 0.5 h [2]: 8%
metabolised at 0.5 h [11]: 18%
IC50 [1]: 0.17 µM

SMILES: Fc1ccc(-c2nn3cc(F)ccc3c2-c2ccncc2)cc1
metabolised at 0.5 h [2]: 1%
metabolised at 0.5 h [11]: 23%
IC50 [1]: 0.16 µM

SMILES: Cc1cccn2nc(-c3ccc(F)cc3)c(-c3ccncc3)c12
IC50 [1]: 0.28 µM

SMILES: Fc1ccc(-c2nn3cc(C(F)(F)F)ccc3c2-c2ccncc2)cc1
metabolised at 0.5 h [2]: 0%
AUC [3]: 500 ng·h/mL
clearance [7]: 34 mL/min/kg
Vd [8]: 5.4 L/kg
half-life [9]: 2.5 h
metabolised at 0.5 h [11]: 0%
IC50 [1]: 0.2 µM
bioavailability [12]: 84%

SMILES: Fc1ccc(-c2nn3cc(Cl)ccc3c2-c2ccncc2)cc1
IC50 [1]: 0.15 µM

SMILES: Fc1ccc(-c2nn3cccc(F)c3c2-c2ccncc2)cc1
metabolised at 0.5 h [2]: 21%
metabolised at 0.5 h [11]: 39%
IC50 [1]: 0.24 µM

Further lines, with some results ahead:

metabolised at 0.5 h [2]: 0%
AUC [3]: 500 ng·h/mL
clearance [4]: 17 mL/min/kg
bioavailability [5]: 32%
half-life [6]: 6.5 h
clearance [7]: 40 mL/min/kg
Vd [8]: 5.4 L/kg
half-life [9]: 2.1 h
AUC [10]: 1500 ng·h/mL
metabolised at 0.5 h [11]: 0%
IC50 [1]: 0.07 µM
bioavailability [12]: 72%
Vd [13]: 8.2 L/kg
SMILES: Fc1ccc(-c2nn3c(OCC(F)(F)F)cccc3c2-c2ccncc2)cc1

IC50 [1]: 0.05 µM
SMILES: CCOc1cccc2c(-c3ccncc3)c(-c3ccc(F)cc3)nn12

metabolised at 0.5 h [2]: 37%
metabolised at 0.5 h [11]: 84%
IC50 [1]: 0.15 µM
SMILES: Fc1ccc(-c2nn3c(Cl)cccc3c2-c2ccncc2)cc1

metabolised at 0.5 h [2]: 60%
AUC [3]: 200 ng·h/mL
clearance [7]: 83 mL/min/kg
Vd [8]: 2 L/kg
half-life [9]: 1.2 h
IC50 [1]: 0.16 µM
SMILES: Cc1ccn2nc(-c3ccc(F)cc3)c(-c3ccncc3)c2c1

metabolised at 0.5 h [2]: 99%
metabolised at 0.5 h [11]: 81%
IC50 [1]: 0.15 µM
SMILES: Cc1ccc2c(-c3ccncc3)c(-c3ccc(F)cc3)nn2c1

metabolised at 0.5 h [2]: 27%
clearance [4]: 34 mL/min/kg
bioavailability [5]: 18%
half-life [6]: 1.9 h
IC50 [14]: > 10 µM
IC50 [15]: > 10 µM
IC50 [16]: > 10 µM
half-life [17]: 1.2 h
clearance [18]: 49 mL/min/kg
IC50 [19]: > 10 µM
IC50 [20]: > 10 µM
AUC [10]: 500 ng·h/mL
IC50 [21]: > 10 µM
metabolised at 0.5 h [11]: 81%
IC50 [1]: 0.12 µM
AUC [22]: 1700 ng·h/mL
IC50 (Angiopoietin-1 receptor): > 10 µM
Vd [23]: 3.2 L/kg
bioavailability [24]: 50%
Vd [13]: 3.8 L/kg
IC50 [25]: 2.2 µM
IC50 [26]: > 10 µM
SMILES: Fc1ccc(-c2nn3ccccc3c2-c2ccncc2)cc1 [GW434756X]
IC50 (PBMC): 0.3 µM
inhibition in vivo at 30 mg/kg (Mus musculus): 65%

metabolised at 0.5 h [2]: 43%
metabolised at 0.5 h [11]: 93%
IC50 [1]: 0.15 µM
SMILES: Cc1cccc2c(-c3ccncc3)c(-c3ccc(F)cc3)nn12
